Measurements published in article PMC8105262 (Molecular imaging and biology, 2020).
Read-outs that look alike come from different tables or passages of the source. Blank lines part the entries; values can stand above or below the compound they belong to.

Tests used:
SV2A [1] = target: T1, SV2A (Mus musculus, UniProt Q9JIS5); type: binding
Method in brief: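 Mouse brain homogenate in 50 mM Tris-HCl with 2 mM MgCl2, pH 7.4, at 0.01 mg protein per well. Unlabelled ligand added from standard solutions of 0.1–50,000 nM, plus radioligand (~0.074 MBq, 2.3 nM). Shaken at 37 °C for 30 min, filters washed twice with buffer, then gamma counted. Binding expressed as pmol/mg protein. Nonspecific binding defined with 0.05 mM unlabelled ligand. Specific binding plotted against log total (hot + cold) ligand concentration.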

SV2A [2] = target: T1, SV2A; type: binding; remark: listed apart in the source
[3] = test system: SV2A binding in the hippocampus; settings: APP/PS1 mice vs WT, [^11C]UCB-J PET; cited from earlier work
SV2A [4] = settings: [^3H]UCB-J competitive binding, rat whole brain; cited from earlier work
SV2A [5] = target: T1, SV2A; assay: Dynamic small animal PET imaging of mouse brain with [^18F]SynVesT-1; type: in vivo
Method in brief: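 Female WT (C57BL/6J) and APP/PS1 mice, 88 ± 4 weeks, n = 3 each, under 1.5–2.5% isoflurane on a heating pad. Radiotracer given as an i.v. lateral tail-vein bolus (10.28 ± 3.74 MBq in 0.1 mL). Baseline emission data acquired 0–90 min p.i. on small-animal PET/CT. OSEM3D/MAP reconstruction with decay, attenuation, scatter, normalization and randoms corrections. Images co-registered to mouse brain atlas space for regional time-activity curves.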

SV2A [6] = settings: rat brain homogenate; cited from earlier work
[7] = rodent brain, from time-activity curves

T1 sequence (Q9JIS5 whole entry): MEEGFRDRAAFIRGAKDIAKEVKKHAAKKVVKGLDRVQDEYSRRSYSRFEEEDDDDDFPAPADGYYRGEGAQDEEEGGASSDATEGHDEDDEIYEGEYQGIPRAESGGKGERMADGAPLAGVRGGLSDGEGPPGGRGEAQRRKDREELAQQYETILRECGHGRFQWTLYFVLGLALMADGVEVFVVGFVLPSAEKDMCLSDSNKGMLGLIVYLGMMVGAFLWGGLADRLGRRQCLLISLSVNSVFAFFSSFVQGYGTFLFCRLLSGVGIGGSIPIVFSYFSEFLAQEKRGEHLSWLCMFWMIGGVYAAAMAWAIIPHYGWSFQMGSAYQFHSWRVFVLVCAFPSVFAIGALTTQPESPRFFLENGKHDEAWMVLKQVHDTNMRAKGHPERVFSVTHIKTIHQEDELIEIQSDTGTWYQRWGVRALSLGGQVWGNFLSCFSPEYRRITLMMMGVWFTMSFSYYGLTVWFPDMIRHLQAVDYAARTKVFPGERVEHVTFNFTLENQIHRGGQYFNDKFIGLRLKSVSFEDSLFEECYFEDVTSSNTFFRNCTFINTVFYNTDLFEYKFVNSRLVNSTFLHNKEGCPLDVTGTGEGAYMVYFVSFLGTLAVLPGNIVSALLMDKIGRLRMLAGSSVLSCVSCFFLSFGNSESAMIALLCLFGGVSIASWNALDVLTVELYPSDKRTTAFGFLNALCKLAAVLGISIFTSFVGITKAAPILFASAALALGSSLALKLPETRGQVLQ

Kd (SV2A [1]; mouse brain homogenate, 37 °C, 30 min, Kd=Ki=IC50−[radioligand]): 19.6 ± 1.38 nM
Kd (SV2A [2]; WT mouse brain sections, nonspecific binding with 1 mM levetiracetam): 9.8 ± 1.7 nM
Structure (SMILES): Cc1cnccc1CN1C[C@@H](c2cc(F)cc(F)c2)CC1=O [[^18F]SynVesT-1, (R)-4-(3-Fluoro-5-(fluoro-^18F)phenyl)-1-((3-methylpyridin-4-yl)methyl)pyrrolidin-2-one]

Structure (SMILES): CN1CCN(CCOc2cc(OC3CCOCC3)c3c(Nc4c(Cl)ccc5c4OCO5)ncnc3c2)CC1 [saracatinib]
Effect of treatment on decreased hippocampal SV2A binding [3]: restored to the same level as the WT mice

Structure (SMILES): Cc1cnccc1CN1C[C@@H](c2cc(F)cc(F)c2)CC1=O [SynVesT-1]
Ki (SV2A [4]): 2.2 nM

Bmax (SV2A [1]; mouse brain homogenate): 4.54 pmol/mg protein
Bmax (range over homologous competitive and autoradiographic saturation assays) (SV2A [1]; rodent brain tissue): 4.5–18 pmol/mg protein
Bmax (SV2A [2]; WT mouse brain sections): 1.8 ± 0.1 pmol/mg of brain tissue
Bmax (SV2A [2]; WT mouse brain sections, assuming 10% of brain tissue is protein): 18 ± 1 pmol/mg protein
Radioligand concentration at which total binding appeared to saturate (SV2A [2]; mouse brain sections): above 25 nM
Time of peak of brain time-activity curves (SV2A [5]; WT and APP/PS1 mice, i.v. bolus, 0–90 min scan): ≤ 20 min p.i.
BBB penetration (SV2A [5]; [7]): efficient BBB penetration
Binding kinetics in brain (SV2A [5]; [7]): reversible binding kinetics
Structure (SMILES): Cc1cnccc1CN1C[C@@H](c2cc(F)cc([18F])c2)CC1=O [[^18F]SynVesT-1, (R)-4-(3-Fluoro-5-(fluoro-^18F)phenyl)-1-((3-methylpyridin-4-yl)methyl)pyrrolidin-2-one]

Structure (SMILES): Cc1cnccc1CN1C[C@@H](c2cc(F)c(F)c(F)c2)CC1=O [UCB-J]
Kd (SV2A [6]): 2.6 ± 0.25 nM
